Data taken from ChEMBL document CHEMBL1955833, “Wnt inhibition correlates with human embryonic stem cell cardiomyogenesis: a structure-activity relationship study based on inhibitors for the Wnt response” (J Med Chem, 2012).
Calls of active or inactive are those of the source. No cut-off for these calls is given here.

Columns and labels:
[1] = Inhibition of beta-catenin-dependent canonical Wnt3 pathway in human HEK293T cells by luciferase reporter gene assay; assay type: cell-based; conditions: HEK-293T
[2] = Inhibition of beta-catenin-dependent canonical Wnt3A pathway in human HEK293T cells at 1 uM by luciferase reporter gene assay; assay type: cell-based; conditions: HEK-293T
Outline: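 HEK293T cells transiently co-transfected with Super(8x)TOPflash (TCF-firefly luciferase), TK-Renilla luciferase for normalization, and a Wnt3A-expressing vector to activate the pathway. Compounds tested at a single concentration of 1 μM, alongside untreated and DMSO vehicle controls. Firefly signal normalized to Renilla.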

H9 [3] = assay: Cardiogenic activity in human H9 cells after 14 days by MYH6-mCherry reporter gene assay relative to 4-[(1R,2S,6R,7S)-3,5-dioxo-4-azatricyclo[5.2.1.0~2,6~]dec-8-en-4-yl]-N-quinolin-8-ylbenzamide; assay type: functional
Outline: (§1)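 hESC embryoid bodies grown to day 4, dissociated to single cells and plated in 384-well format with serial compound dilutions. At day 10 switched to serum-free medium with T3. At day 14 moved to PBS and imaged for red fluorescence. Total area and intensity of the MYH6-mCherry reporter were quantified per well and expressed as percent cardiogenesis, with the reference set to 100% at its maximum.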

[4] = Chemical stability in phosphate buffer pH 7.4 at 10 uM after 30 hrs by HPLC analysis; assay type: physicochemical; conditions: pH 7.4, 30 h
Outline: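 Degradation followed by HPLC, and half-life determined where degradation occurred.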

HEK-293T [5] = assay: Cytotoxicity against human HEK293T cells at 0.2 to 20 uM after 24 hrs by alamar blue assay; assay type: cell-based
HEK-293T [6] = assay: Inhibition of human recombinant TGFbeta2-induced Smad signaling in HEK293T cells at 0.01 to 5 uM by luciferase reporter gene assay; assay type: cell-based
Outline: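 HEK293T cells carrying a SMAD response element reporter were stimulated with human recombinant TGFβ2. Compounds were incubated at 0.01, 0.1, 1 and 5 μM. Percent inhibition of the SMAD response was calculated relative to DMSO vehicle controls.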

H9 [7] = assay: Cardiogenic activity in human H9 cells at < 0.15 uM after 14 days by MYH6-mCherry reporter gene assay relative to 4-[(1R,2S,6R,7S)-3,5-dioxo-4-azatricyclo[5.2.1.0~2,6~]dec-8-en-4-yl]-N-quinolin-8-ylbenzamide; assay type: functional, cell-based; outline: as §1
Embryonic stem cell = assay: Cardiogenic activity in human embryonic stem cells at 50 uM by MYH6 reporter gene assay relative to control; assay type: functional, cell-based

Row | Compound | IC50 [1] | inhibition [2] | Activity (H9 [3]) | also measured
1 | O=C1[C@@H]2[C@@H]3CC[C@@H](C3)[C@@H]2C(=O)N1[C@H]1CC[C@H](C(=O)Nc2cncc3ccccc23)CC1 | 55 nM | 89% | Dose-dependent effect | Activity (H9 [3]; record 2): 119%
2 | O=C1[C@@H]2[C@@H]3CC[C@@H](C3)[C@@H]2C(=O)N1[C@H]1CC[C@@H](C(=O)Nc2cccc3cccnc23)CC1 | 57 nM | 90% | Dose-dependent effect | Activity (H9 [3]; record 2): 65%
3 | CC1[C@H]2CC[C@@H]1[C@@H]1C(=O)N(c3ccc(C(=O)Nc4cccc5cccnc45)cc3)C(=O)[C@@H]12 (some centres not stated) | 1180 nM | 76% |  | 
4 | O=C(Nc1cccc2cccnc12)c1ccc(N2C(=O)[C@@H]3[C@@H]4CC[C@@H](C4)[C@@H]3C2=O)cc1 | 24 nM | 93% | Dose-dependent effect | Activity (H9 [3]; record 2): 75%
5 | O=C(Nc1cccc2cccnc12)c1ccc(N2C(=O)[C@@H]3[C@H](C2=O)[C@@H]2C=C[C@H]3C2)cc1 |  |  | Dose-dependent effect | Stability [4]: Stable; Activity (HEK-293T [5]): Non-toxic; inhibition (HEK-293T [6]): < 20%
6 | O=C1[C@@H]2[C@@H]3CC[C@@H](C3)[C@@H]2C(=O)N1[C@H]1CC[C@H](C(=O)Nc2nccc3ccccc23)CC1 | 95 nM | 88% | Dose-dependent effect | Activity (H9 [3]; record 2): 84%
7 | O=C(Nc1ccccc1O)c1ccc(N2C(=O)[C@@H]3[C@@H]4CC[C@@H](C4)[C@@H]3C2=O)cc1 |  | 33% |  | 
8 | O=C1CCCc2cccc(NC(=O)[C@H]3CC[C@H](N4C(=O)[C@@H]5[C@@H]6CC[C@@H](C6)[C@@H]5C4=O)CC3)c21 | 7 nM | 92% | 176% | inhibition (HEK-293T [6]): < 20%; Activity (H9 [7]): Active
9 | Cc1cc(/C=C/c2ccc3cc(N(C)C)ccc3[n+]2C)c(C)n1-c1ccccc1 |  |  |  | Activity (HEK-293T [5]): Toxic
10 | COc1ccccc1NC(=O)c1ccc(N2C(=O)[C@@H]3[C@@H]4CC[C@@H](C4)[C@@H]3C2=O)cc1 | 215 nM | 84% | 8% | 
11 | O=C1[C@@H]2[C@@H]3CC[C@@H](C3)[C@@H]2C(=O)N1[C@H]1CC[C@H](C(=O)Nc2ccccn2)CC1 | 109 nM | 82% | 3% | 
12 | O=C(Nc1cccc2cccnc12)c1cccc(N2C(=O)[C@@H]3[C@@H]4CC[C@@H](C4)[C@@H]3C2=O)c1 |  | 0% |  | 
13 | O=C1[C@@H]2[C@@H]3CC[C@@H](C3)[C@@H]2C(=O)N1[C@H]1CC[C@H](C(=O)Nc2ccnc3ccccc23)CC1 | 109 nM | 90% |  | 
14 | O=C1[C@@H]2[C@@H]3CC[C@@H](C3)[C@@H]2C(=O)N1[C@H]1CC[C@H](C(=O)Nc2cccnc2)CC1 | 120 nM | 89% | 15% | Stability [4]: Stable; inhibition (HEK-293T [6]): < 20%
15 | COc1cc(Br)ccc1NC(=O)[C@H]1CC[C@H](N2C(=O)[C@@H]3[C@@H]4CC[C@@H](C4)[C@@H]3C2=O)CC1 | 37 nM | 82% | Dose-dependent effect | inhibition (HEK-293T [6]): < 20%; Activity (H9 [3]; record 2): 20%
16 | O=C1[C@@H]2[C@@H]3CC[C@@H](C3)[C@@H]2C(=O)N1[C@H]1CC[C@H](C(=O)Nc2cccc3cnccc23)CC1 | 161 nM | 87% |  | 
17 | O=C1c2ccccc2-c2cccc(NC(=O)[C@H]3CC[C@H](N4C(=O)[C@@H]5[C@@H]6CC[C@@H](C6)[C@@H]5C4=O)CC3)c21 | 194 nM | 88% | Dose-dependent effect | Activity (H9 [3]; record 2): 104%
18 | O=C(Nc1cccc2cccnc12)c1ccc(N2C(=O)[C@@H]3[C@H]4CC[C@H](CC4)[C@@H]3C2=O)cc1 | 314 nM | 87% | 2% | 
19 | O=C1[C@@H]2[C@@H]3CC[C@@H](C3)[C@@H]2C(=O)N1[C@H]1CC[C@H](C(=O)Nc2cccc3cccnc23)CC1 | 4 nM | 89% | 145% | inhibition (HEK-293T [6]): < 20%; Activity (H9 [7]): Active
20 | O=C1[C@@H]2[C@@H]3CC[C@@H](C3)[C@@H]2C(=O)N1c1ccc(CNc2cccc3cccnc23)cc1 |  | 45% |  | 
21 | COC(=O)c1ccccc1NC(=O)[C@H]1CC[C@H](N2C(=O)[C@@H]3[C@@H]4CC[C@@H](C4)[C@@H]3C2=O)CC1 | 67 nM | 86% | Dose-dependent effect | Activity (H9 [3]; record 2): 38%

Row | Compound | IC50 [1] | inhibition [2] | Activity (H9 [3]) | also measured
22 | O=C1[C@@H]2[C@@H]3CC[C@@H](C3)[C@@H]2C(=O)N1[C@H]1CC[C@H](C(=O)Nc2cncc(O)c2)CC1 | 152 nM | 86% | Dose-dependent effect | Activity (H9 [3]; record 2): 61%
23 | CC(=O)c1ccc(NC(=O)[C@H]2CC[C@H](N3C(=O)[C@@H]4[C@@H]5CC[C@@H](C5)[C@@H]4C3=O)CC2)cn1 | 590 nM | 56% | 3% | inhibition (HEK-293T [6]): < 20%
24 | N#Cc1ccc(NC(=O)c2ccc(N3C(=O)[C@@H]4[C@@H]5CC[C@@H](C5)[C@@H]4C3=O)cc2)cc1 | 317 nM | 70% | 1% | 
25 | O=C(Nc1cccc2ccccc12)c1ccc(N2C(=O)[C@@H]3[C@@H]4CC[C@@H](C4)[C@@H]3C2=O)cc1 | 1590 nM | 41% | 8% | 
26 | O=C1[C@@H]2[C@@H]3CC[C@@H](C3)[C@@H]2C(=O)N1[C@H]1CC[C@H](C(=O)Nc2ccncc2)CC1 | 80 nM | 84% | 3% | 
27 | O=C1[C@@H]2[C@@H]3CC[C@@H](C3)[C@@H]2C(=O)N1[C@H]1CC[C@H](C(=O)Nc2ccccc2O)CC1 | 484 nM | 76% |  | 
28 | CC(=O)c1ccccc1NC(=O)[C@H]1CC[C@H](N2C(=O)[C@@H]3[C@@H]4CC[C@@H](C4)[C@@H]3C2=O)CC1 | 6 nM | 91% | 78% | Stability [4]: Stable; inhibition (HEK-293T [6]): < 20%; Activity (H9 [7]): Active
29 | COc1ccc(NC(=O)c2ccc(N3C(=O)[C@@H]4[C@@H]5CC[C@@H](C5)[C@@H]4C3=O)cc2)cc1 |  | 50% |  | 
30 | CC(=O)c1ncccc1NC(=O)[C@H]1CC[C@H](N2C(=O)[C@@H]3[C@@H]4CC[C@@H](C4)[C@@H]3C2=O)CC1 | 7 nM | 79% | 145% | inhibition (HEK-293T [6]): < 20%; Activity (H9 [7]): Active
31 | CCOc1ccccc1NC(=O)[C@H]1CC[C@H](N2C(=O)[C@@H]3[C@@H]4CC[C@@H](C4)[C@@H]3C2=O)CC1 | 190 nM | 78% |  | 
32 | O=C1[C@@H]2[C@@H]3CC[C@@H](C3)[C@@H]2C(=O)N1[C@H]1CC[C@H](C(=O)Nc2cccc3ncccc23)CC1 | 604 nM | 68% |  | 
33 | CN(C)c1ccc(NC(=O)c2ccc(N3C(=O)[C@@H]4[C@@H]5CC[C@@H](C5)[C@@H]4C3=O)cc2)cc1 |  | 25% |  | 
34 | O=C(Nc1cccc2cccnc12)c1ccc(N2C(=O)C3C(C2=O)[C@H]2CC[C@@H]3O2)cc1 (some centres not stated) | 605 nM | 49% | 2% | 
35 | O=C(Nc1cccc2cccnc12)c1ccc(N2C(=O)[C@@H]3[C@@H]4CC[C@@H](C4)[C@@H]3C2=O)o1 |  | 0% |  | 
36 | O=C1[C@@H]2[C@@H]3CC[C@@H](C3)[C@@H]2C(=O)N1[C@H]1CC[C@H](C(=O)Nc2cccnc2Cl)CC1 | 169 nM | 13% | Dose-dependent effect | Activity (H9 [3]; record 2): 56%
37 | CC(=O)c1ccc(NC(=O)c2ccc(N3C(=O)[C@@H]4[C@@H]5CC[C@@H](C5)[C@@H]4C3=O)cc2)cc1 |  | 41% |  | 
38 | O=C1[C@@H]2[C@@H]3CC[C@@H](C3)[C@@H]2C(=O)N1c1ccc2c(c1)C(=O)N(c1cccc3cccnc13)C2=O |  | 15% |  | 
39 | O=C(Nc1cccc2cccnc12)c1ccc(N2C(=O)[C@@H]3[C@H](C2=O)[C@@H]2C=C[C@H]3CC2)cc1 | 412 nM | 83% |  | 
40 | CC(=O)c1ccccc1NC(=O)[C@H]1CC[C@@H](N2C(=O)[C@@H]3[C@@H]4CC[C@@H](C4)[C@@H]3C2=O)CC1 | 23 nM | 91% | Dose-dependent effect | Activity (H9 [3]; record 2): 72%
41 | COc1ccc(/C=C2/SC(=S)N(CCCC(=O)O)C2=O)cc1OC | 728 nM |  |  | Activity (HEK-293T [5]): Non-toxic; Activity (Embryonic stem cell): Active
